Test results reported in ChEMBL document CHEMBL3870334, “Synthesis, anticancer, and docking studies of salicyl-hydrazone analogues: A novel series of small potent tropomyosin receptor kinase A inhibitors” (Bioorg Med Chem, 2017).
pIC50: −log10 of the molar value.

Legend:
[1] = Cytotoxicity against human A549 cells assessed as reduction in cell proliferation measured after 48 hrs by SRB assay; format: functional, cell-based; conditions: A549, 48 h
Summary of the method: (§1)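 SRB assay of net cell proliferation after continuous 48 h exposure to test compound. Inhibition is expressed as a percentage of non-treated controls. Samples were run in triplicate, and the mean IC50 (concentration giving 50% inhibition of proliferation) was calculated. Doxorubicin served as positive control.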

[2] = Cytotoxicity against human SKOV3 cells assessed as reduction in cell proliferation measured after 48 hrs by SRB assay; format: functional, cell-based; conditions: SK-OV-3, 48 h; summary of the method: as §1
[3] = Cytotoxicity against human SK-MEL-2 cells assessed as reduction in cell proliferation measured after 48 hrs by SRB assay; format: functional, cell-based; conditions: SK-MEL-2, 48 h; summary of the method: as §1
[4] = Cytotoxicity against human HCT15 cells assessed as reduction in cell proliferation measured after 48 hrs by SRB assay; format: functional, cell-based; conditions: HCT-15, 48 h; summary of the method: as §1
[5] = Cytotoxicity against human MIAPaCa2 cells assessed as reduction in cell proliferation measured after 48 hrs by SRB assay; format: functional, cell-based; conditions: MIA PaCa-2, 48 h; summary of the method: as §1
[6] = target: T1, High affinity nerve growth factor receptor (Homo sapiens, UniProt P04629); assay: Inhibition of human N- terminal GST-tagged TrkA cytoplasmic domain (436 to 790 residues) expressed in baculovirus infected sf21 cells at 1 uM using biotinylated peptide substrate incubated for 15 mins followed by addition of ATP measured after 30 mins by TR-FRET assay relative to control
Target sequence in this assay (P04629 33-796 limits assumed): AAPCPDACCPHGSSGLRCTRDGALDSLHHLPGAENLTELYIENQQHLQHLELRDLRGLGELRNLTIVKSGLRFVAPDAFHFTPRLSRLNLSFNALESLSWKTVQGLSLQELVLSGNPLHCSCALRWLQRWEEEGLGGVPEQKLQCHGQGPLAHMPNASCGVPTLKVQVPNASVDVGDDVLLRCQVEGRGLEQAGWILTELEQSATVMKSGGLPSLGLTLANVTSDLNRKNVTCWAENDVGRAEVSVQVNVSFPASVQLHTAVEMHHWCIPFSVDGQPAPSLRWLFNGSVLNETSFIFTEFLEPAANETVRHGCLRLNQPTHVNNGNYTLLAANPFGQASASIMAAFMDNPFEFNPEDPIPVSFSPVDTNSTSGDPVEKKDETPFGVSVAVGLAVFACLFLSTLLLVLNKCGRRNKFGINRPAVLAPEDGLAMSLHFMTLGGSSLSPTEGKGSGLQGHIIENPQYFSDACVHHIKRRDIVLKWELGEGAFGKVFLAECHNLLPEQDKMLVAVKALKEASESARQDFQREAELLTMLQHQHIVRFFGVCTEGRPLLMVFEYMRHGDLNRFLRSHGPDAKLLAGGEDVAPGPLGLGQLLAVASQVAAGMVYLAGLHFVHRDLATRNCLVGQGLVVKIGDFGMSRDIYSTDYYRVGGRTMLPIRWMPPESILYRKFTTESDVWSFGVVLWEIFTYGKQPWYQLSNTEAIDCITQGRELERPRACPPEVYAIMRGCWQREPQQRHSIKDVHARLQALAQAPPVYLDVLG

[7] = target: T1, High affinity nerve growth factor receptor; assay: Inhibition of human N- terminal GST-tagged TrkA cytoplasmic domain (436 to 790 residues) expressed in baculovirus infected sf21 cells using biotinylated peptide substrate incubated for 15 mins followed by addition of ATP measured after 30 mins by TR-FRET assay
Target sequence in this assay (P04629 whole entry, the tested form may be a part): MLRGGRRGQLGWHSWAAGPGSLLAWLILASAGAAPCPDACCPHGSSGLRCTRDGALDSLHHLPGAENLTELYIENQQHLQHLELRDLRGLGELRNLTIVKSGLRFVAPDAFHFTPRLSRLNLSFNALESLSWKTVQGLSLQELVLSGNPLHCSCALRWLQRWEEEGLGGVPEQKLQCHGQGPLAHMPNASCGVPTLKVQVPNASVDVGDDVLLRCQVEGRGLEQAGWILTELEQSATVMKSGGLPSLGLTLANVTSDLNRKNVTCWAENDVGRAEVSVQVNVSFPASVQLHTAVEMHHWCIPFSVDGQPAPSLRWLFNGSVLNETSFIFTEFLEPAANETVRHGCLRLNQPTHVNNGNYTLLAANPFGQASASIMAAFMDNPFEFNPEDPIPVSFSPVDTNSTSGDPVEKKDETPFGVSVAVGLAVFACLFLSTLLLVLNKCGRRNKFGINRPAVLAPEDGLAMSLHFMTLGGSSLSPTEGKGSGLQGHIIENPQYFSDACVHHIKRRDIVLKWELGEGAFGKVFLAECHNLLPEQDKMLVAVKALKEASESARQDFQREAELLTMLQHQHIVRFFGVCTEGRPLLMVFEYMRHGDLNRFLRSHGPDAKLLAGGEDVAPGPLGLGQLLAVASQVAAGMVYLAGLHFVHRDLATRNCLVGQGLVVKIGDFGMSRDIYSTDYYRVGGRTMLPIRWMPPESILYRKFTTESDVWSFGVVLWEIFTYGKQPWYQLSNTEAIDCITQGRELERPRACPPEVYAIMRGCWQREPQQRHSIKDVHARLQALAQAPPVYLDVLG

[8] = target: T1, High affinity nerve growth factor receptor; assay: Inhibition of TrkA (unknown origin) by ELISA
Target sequence in this assay (P04629 whole entry, the tested form may be a part): as above

[9] = target: T1, High affinity nerve growth factor receptor; assay: Inhibition of human TrkA expressed in human U2OS cells assessed as inhibition of NGF-induced response measured after 1 hr by beta-galactosidase assay; format: cell-based
Target sequence in this assay (P04629 whole entry, the tested form may be a part): as above

[10] = target: T1, High affinity nerve growth factor receptor; assay: Inhibition of TrkA (unknown origin)
Summary of the method: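 Purified TrkA, biotinylated substrate peptide and inhibitor were preincubated 15 min at 25°C, then 100 µM ATP was added. After 30 min, Eu-cryptate anti-phosphotyrosine antibody (1 µM) and streptavidin-XL665 (125 nM) were added for 1 h. HTRF read at 320 nm excitation, 620/665 nm emission ratio. IC50 from % inhibition across 12 serial dilutions (0.03~10000 nM).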
Target sequence in this assay (P04629 whole entry, the tested form may be a part): as above

Structure (SMILES) | pIC50 [1] | pIC50 [2] | pIC50 [3] | pIC50 [4] | pIC50 [5] | inhibition [6] | pIC50 [7] | pIC50 [8] | pIC50 [9] | pIC50 [10]
O=C(N/N=C/c1ccccc1)c1ccccc1O | 5.56 | 5.23 | 5.01 | 4.67 | 5.61 | – | – | – | – | –
COc1cccc2c1C(=O)c1c(O)c3c(c(O)c1C2=O)C[C@@](O)(C(=O)CO)C[C@@H]3O[C@H]1C[C@H](N)[C@H](O)[C@H](C)O1 [DOXORUBICIN] | 7.68 | 7.13 | 9.00 | 6.06 | 7.31 | – | – | – | – | –
O=C(N/N=C/c1ccc(O)cc1O)c1ccccc1O | 5.61 | 6.06 | 5.84 | 6.05 | 6.32 | 92.4% | 6.64 | – | – | –
O=C(N/N=C/c1ccccc1[N+](=O)[O-])c1ccccc1O | 4.64 | 4.71 | 4.71 | 4.46 | 4.85 | – | – | – | – | –
CC1(C)C[C@H](c2cc(F)ccc2F)N(c2ccn3ncc(NC(=O)c4cnccn4)c3n2)C1 | – | – | – | – | – | – | – | 8.70 | – | –
CN(C)c1ccc(/C=N/NC(=O)c2ccccc2O)cc1 | 4.67 | 4.73 | 4.71 | 4.42 | 4.68 | – | – | – | – | –
Cn1cc(/C=C2\C(=O)Nc3cccnc32)c2ccccc21 | – | – | – | – | – | > 99% | – | – | – | –
O=C(N/N=C/c1ccc(O)c(O)c1)c1ccccc1O | 5.50 | 5.04 | 5.05 | 5.00 | 5.32 | 92.9% | 5.59 | – | – | –
COc1ncc(C(=O)C2CC(C(C)C)c3ncncc32)cc1NC(=O)Nc1cc(Cl)cc(Cl)c1 (configuration not stated) | – | – | – | – | – | – | – | – | 7.32 | –
Oc1ccc(Nc2nc(-c3ccccc3O)nc3ccccc23)cc1 | – | – | – | – | – | – | – | – | – | 6.52
COc1ccc(/C=N/NC(=O)c2ccccc2O)cc1 | 4.89 | 4.84 | 4.82 | 4.55 | 5.06 | – | – | – | – | –
COc1ccccc1/C=C/C(=O)Nc1nc(N)n(-c2ccccc2)n1 | – | – | – | – | – | – | – | – | – | 7.57
COc1ccc(/C=N/NC(=O)c2ccccc2O)c(OC)c1 | 4.50 | 4.84 | 4.71 | 4.59 | 4.95 | 7.61% | – | – | – | –
O=C(N/N=C/c1ccc(O)c(O)c1O)c1ccccc1O | 5.15 | 5.71 | 5.74 | 5.43 | 5.66 | 90.9% | 6.42 | – | – | –
Nc1ccc(Cc2cccc(NC(=O)N3CCN(c4ccccc4)C3=O)c2)cn1 | – | – | – | – | – | – | – | – | – | 7.70
O=C(N/N=C/c1ccc([N+](=O)[O-])cc1)c1ccccc1O | 5.06 | 5.06 | 5.03 | 4.64 | 5.17 | – | – | – | – | –
Cc1ccc(/C=N/NC(=O)c2ccccc2O)cc1 | 5.17 | 5.01 | 4.88 | 4.57 | 5.35 | 3.7% | – | – | – | –
CCc1ncc(C(=O)C2CC([C@@H](C)CO)c3ncncc32)cc1NC(=O)Cc1ccc(C(F)(F)F)cc1 (some centres not stated) | – | – | – | – | – | – | – | – | 7.89 | –
O=C(N/N=C/c1ccc(Cl)cc1)c1ccccc1O | 4.65 | 5.01 | 4.85 | 4.68 | 5.14 | 6.92% | – | – | – | –
O=C(N/N=C/c1ccc(O)cc1)c1ccccc1O | 5.54 | 5.04 | 5.26 | 5.07 | 5.93 | 20.6% | – | – | – | –
